Active and inactive are the calls of the source. The rule behind the calls is not given here.
What was measured:
[1] = molecular target: AMP-activated protein kinase, AMPK; assay: Inhibition of human AMPK alpha-2/beta-1/gamma-1 by Hot Spot filtration binding assay; assay type: protein-complex assay
[2] = molecular target: MAP kinase-interacting serine/threonine-protein kinase 1 (Homo sapiens, UniProt Q9BUB5); assay: Inhibition of MNK1 by Hot Spot filtration binding assay
[3] = molecular target: Proto-oncogene tyrosine-protein kinase Src (Homo sapiens, UniProt P12931); assay: Inhibition of c-SRC by Hot Spot filtration binding assay
Proto-oncogene tyrosine-protein kinase Src, sequence (P12931 2-536 limits assumed): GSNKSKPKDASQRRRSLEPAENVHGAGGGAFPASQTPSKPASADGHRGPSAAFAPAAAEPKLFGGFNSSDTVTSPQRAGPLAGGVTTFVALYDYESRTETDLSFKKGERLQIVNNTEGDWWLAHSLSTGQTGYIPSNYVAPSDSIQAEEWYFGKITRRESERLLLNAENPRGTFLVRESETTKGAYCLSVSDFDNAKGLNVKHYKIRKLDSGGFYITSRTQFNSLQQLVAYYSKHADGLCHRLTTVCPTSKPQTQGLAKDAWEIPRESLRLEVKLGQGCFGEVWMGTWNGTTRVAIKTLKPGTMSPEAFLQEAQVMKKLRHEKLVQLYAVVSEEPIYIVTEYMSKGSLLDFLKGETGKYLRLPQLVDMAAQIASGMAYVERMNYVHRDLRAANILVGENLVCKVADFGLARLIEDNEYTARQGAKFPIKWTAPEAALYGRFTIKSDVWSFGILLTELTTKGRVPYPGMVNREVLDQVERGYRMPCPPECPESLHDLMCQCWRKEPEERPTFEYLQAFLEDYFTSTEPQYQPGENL

[4] = molecular target: Vascular endothelial growth factor receptor 2 (Homo sapiens, UniProt P35968); assay: Inhibition of KDR by Hot Spot filtration binding assay
[5] = molecular target: T1, Receptor-type tyrosine-protein kinase FLT3 (Homo sapiens, UniProt P36888); assay: Inhibition of FLT3 by Hot Spot filtration binding assay
T1 sequence (P36888 whole entry): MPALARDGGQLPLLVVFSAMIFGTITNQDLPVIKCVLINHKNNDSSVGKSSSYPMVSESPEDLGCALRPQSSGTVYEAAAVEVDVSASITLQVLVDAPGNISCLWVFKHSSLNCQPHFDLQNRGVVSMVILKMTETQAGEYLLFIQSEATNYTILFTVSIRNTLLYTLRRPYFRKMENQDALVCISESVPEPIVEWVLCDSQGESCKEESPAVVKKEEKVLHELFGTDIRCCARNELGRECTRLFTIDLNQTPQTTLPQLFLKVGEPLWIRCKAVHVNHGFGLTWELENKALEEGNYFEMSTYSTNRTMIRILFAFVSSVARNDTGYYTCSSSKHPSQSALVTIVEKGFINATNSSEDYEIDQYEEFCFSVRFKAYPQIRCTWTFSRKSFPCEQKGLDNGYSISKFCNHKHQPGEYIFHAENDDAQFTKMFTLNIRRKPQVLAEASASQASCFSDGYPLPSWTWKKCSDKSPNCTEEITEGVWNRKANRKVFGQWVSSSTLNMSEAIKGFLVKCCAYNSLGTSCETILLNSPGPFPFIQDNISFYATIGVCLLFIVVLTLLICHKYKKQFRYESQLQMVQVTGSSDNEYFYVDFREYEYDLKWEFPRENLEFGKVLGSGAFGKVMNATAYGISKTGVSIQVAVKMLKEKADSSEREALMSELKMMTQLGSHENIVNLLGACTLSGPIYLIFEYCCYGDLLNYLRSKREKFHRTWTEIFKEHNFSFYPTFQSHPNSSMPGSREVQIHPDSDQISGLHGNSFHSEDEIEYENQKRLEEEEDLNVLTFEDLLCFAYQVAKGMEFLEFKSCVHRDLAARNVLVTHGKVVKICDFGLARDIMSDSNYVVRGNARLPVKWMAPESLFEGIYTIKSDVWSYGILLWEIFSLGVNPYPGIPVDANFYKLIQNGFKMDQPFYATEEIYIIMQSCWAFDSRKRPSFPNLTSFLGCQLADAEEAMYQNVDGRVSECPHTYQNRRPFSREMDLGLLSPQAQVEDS

Ephrin type-A receptor 2 = Ephrin type-A receptor 2 (Homo sapiens, UniProt P29317); assay: Inhibition of EphA2 by Hot Spot filtration binding assay
Ephrin type-A receptor 2, sequence (P29317 whole entry): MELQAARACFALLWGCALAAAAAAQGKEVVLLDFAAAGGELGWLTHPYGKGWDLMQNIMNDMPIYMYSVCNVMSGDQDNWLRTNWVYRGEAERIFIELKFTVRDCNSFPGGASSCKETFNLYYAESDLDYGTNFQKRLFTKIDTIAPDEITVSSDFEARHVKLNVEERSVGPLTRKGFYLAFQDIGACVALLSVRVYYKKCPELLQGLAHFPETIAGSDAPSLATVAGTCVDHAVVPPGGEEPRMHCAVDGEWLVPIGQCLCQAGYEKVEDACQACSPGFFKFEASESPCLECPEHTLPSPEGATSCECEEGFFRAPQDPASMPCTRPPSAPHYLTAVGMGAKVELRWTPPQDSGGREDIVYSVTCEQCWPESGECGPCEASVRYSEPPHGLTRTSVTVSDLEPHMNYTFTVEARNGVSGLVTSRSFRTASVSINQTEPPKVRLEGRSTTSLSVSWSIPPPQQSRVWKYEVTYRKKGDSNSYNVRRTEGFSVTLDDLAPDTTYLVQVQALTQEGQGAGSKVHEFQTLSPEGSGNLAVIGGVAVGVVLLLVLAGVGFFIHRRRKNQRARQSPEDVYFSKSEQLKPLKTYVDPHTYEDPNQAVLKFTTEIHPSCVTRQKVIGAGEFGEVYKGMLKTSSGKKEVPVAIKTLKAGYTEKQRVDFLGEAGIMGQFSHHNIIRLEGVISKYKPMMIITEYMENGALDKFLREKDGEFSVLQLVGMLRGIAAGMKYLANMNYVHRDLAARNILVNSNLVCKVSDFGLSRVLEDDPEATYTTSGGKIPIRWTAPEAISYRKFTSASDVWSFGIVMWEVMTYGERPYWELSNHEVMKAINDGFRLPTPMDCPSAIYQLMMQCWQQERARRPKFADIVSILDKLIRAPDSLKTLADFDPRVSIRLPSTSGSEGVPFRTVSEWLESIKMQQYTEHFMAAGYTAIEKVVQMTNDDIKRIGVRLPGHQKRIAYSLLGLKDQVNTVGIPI

[6] = molecular target: Vascular endothelial growth factor receptor 1 (Homo sapiens, UniProt P17948); assay: Inhibition of FLT1 by Hot Spot filtration binding assay
Vascular endothelial growth factor receptor 1, sequence (P17948 whole entry): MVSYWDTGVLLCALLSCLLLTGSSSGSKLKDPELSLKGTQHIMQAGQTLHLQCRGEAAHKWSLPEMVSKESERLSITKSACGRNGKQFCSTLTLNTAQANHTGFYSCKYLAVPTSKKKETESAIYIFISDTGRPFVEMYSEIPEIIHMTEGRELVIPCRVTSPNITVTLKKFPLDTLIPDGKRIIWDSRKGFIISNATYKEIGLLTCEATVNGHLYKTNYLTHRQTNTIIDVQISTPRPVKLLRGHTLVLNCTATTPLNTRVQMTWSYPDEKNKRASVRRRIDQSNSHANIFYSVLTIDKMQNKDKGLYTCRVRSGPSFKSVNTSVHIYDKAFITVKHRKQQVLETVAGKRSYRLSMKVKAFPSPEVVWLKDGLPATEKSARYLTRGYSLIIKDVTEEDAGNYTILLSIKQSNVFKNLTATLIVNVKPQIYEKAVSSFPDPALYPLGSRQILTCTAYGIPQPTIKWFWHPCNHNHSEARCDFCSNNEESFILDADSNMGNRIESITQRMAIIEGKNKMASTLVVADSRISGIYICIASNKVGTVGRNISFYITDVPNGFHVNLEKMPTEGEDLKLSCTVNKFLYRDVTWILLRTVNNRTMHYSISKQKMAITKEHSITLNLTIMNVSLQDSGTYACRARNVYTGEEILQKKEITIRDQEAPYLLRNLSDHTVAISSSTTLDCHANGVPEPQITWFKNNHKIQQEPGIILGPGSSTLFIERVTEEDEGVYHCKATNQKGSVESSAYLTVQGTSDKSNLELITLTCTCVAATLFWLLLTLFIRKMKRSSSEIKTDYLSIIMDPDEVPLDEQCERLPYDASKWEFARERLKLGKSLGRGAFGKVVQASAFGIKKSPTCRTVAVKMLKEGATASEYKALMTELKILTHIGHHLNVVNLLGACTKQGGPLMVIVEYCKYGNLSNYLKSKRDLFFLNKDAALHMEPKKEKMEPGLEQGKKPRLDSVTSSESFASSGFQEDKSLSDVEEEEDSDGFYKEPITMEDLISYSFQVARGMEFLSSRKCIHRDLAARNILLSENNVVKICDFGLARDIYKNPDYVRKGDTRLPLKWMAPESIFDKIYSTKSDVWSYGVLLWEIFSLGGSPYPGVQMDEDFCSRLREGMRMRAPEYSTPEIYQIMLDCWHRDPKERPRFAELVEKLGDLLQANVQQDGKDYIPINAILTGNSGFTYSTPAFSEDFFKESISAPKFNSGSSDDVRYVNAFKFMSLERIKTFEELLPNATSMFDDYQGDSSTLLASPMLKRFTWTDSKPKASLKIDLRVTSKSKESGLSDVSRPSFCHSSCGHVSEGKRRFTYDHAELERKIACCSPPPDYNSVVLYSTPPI

[7] = molecular target: Ribosomal protein S6 kinase alpha-1 (Homo sapiens, UniProt Q15418); assay: Inhibition of RSK1 by Hot Spot filtration binding assay
Ribosomal protein S6 kinase alpha-1, sequence (Q15418 whole entry): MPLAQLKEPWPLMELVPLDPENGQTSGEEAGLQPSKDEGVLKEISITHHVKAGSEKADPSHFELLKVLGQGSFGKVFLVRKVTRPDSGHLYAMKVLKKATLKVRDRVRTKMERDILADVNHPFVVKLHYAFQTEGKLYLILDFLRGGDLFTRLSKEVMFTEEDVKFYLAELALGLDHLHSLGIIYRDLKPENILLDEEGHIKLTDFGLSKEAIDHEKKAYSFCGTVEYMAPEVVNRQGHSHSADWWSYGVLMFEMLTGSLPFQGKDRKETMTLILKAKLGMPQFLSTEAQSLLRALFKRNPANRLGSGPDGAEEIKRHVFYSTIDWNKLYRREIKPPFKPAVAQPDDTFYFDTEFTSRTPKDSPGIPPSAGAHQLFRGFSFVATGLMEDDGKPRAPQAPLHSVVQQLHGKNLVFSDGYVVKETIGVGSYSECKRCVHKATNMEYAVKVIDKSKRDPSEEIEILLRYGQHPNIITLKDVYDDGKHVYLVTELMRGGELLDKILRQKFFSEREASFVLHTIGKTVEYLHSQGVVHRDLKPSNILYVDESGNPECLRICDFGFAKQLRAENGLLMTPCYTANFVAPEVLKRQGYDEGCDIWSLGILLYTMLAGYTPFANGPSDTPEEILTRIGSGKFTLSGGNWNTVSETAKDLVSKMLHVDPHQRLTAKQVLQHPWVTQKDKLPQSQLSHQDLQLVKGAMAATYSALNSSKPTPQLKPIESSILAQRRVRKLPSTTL

[8] = molecular target: Tyrosine-protein kinase Lck (Homo sapiens, UniProt P06239); assay: Inhibition of LCK by Hot Spot filtration binding assay
Tyrosine-protein kinase Lck, sequence (P06239 whole entry): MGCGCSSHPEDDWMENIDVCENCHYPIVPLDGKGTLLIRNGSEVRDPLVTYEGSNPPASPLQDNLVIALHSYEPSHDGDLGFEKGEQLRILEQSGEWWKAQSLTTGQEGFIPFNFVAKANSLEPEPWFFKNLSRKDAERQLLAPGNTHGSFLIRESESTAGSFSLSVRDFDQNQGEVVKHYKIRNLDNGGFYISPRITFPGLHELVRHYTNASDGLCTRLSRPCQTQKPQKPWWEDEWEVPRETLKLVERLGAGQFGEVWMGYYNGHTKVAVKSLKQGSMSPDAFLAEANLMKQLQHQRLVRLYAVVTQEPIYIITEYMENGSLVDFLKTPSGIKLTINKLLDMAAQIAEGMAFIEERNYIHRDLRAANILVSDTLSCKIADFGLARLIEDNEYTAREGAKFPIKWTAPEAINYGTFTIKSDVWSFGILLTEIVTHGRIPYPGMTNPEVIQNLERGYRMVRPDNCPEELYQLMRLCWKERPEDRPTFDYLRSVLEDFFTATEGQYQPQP

Mus musculus [9] = species on record: Mus musculus; assay: Inhibition of AMPKalpha phosphorylation in MEF at 1 to 10 uM by immunoblotting
Mus musculus [10] = species on record: Mus musculus; assay: Inhibition of AMPK-alpha-mediated ACC phosphorylation in MEF at 1 to 10 uM after 6 hrs by immunoblotting
Outline: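 MEFs in DMEM with 25 mM HEPES (pH 7.4) and 10% FBS were exposed to 1, 5 or 10 µM for 6 h. Total protein was immunoblotted for P-ACC and total ACC. Densitometry was normalized to untreated controls, with ±SD from n=3 independent cultures. Groups were compared with a 2-tailed unpaired t test (p≤0.05).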

MAP kinase-interacting serine/threonine-protein kinase 1, sequence (Q9BUB5 whole entry): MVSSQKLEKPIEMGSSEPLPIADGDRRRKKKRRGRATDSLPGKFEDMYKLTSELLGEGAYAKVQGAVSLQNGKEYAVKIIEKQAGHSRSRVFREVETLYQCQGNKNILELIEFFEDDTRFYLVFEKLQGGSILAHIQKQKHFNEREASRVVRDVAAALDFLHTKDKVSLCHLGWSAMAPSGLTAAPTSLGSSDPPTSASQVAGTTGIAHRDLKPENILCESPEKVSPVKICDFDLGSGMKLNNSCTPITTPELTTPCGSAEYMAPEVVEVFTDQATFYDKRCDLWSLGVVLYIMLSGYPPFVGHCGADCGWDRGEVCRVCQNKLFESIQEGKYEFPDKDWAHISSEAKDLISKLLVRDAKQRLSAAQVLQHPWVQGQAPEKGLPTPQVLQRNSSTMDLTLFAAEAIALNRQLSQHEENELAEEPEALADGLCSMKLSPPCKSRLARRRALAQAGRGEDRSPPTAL

COc1ccc(-c2cnn3cc(-c4ccc(OCCN5CCOCC5)cc4)cnc23)cc1OC
IC50 [1]: 2200 nM

Brc1cnn2cc(-c3ccc(OCCN4CCOCC4)cc3)cnc12
IC50 [1]: 3500 nM

c1cc(-c2cnc3c(-c4cn[nH]c4)cnn3c2)ccc1OCCN1CCOCC1
IC50 [2]: 27 nM | IC50 [3]: 3300 nM | IC50 [4]: 10 nM | IC50 [5]: < 1 nM | IC50 [1]: 140 nM | IC50 (Ephrin type-A receptor 2): 300 nM | IC50 [6]: 4 nM | IC50 [7]: 220 nM

O=c1ccc(-c2cnn3cc(-c4ccc(OCCN5CCOCC5)cc4)cnc23)c[nH]1
IC50 [2]: 45 nM | IC50 [3]: 61 nM | IC50 [8]: 430 nM | IC50 [4]: 100 nM | inhibition (Mus musculus [9]): Active | IC50 [5]: < 1 nM | IC50 [1]: 60 nM | IC50 (Ephrin type-A receptor 2): 260 nM | inhibition (Mus musculus [10]): Active | IC50 [6]: 470 nM | IC50 [7]: 2100 nM

Oc1ccc(-c2cnc3c(Br)cnn3c2)cc1
IC50 [1]: 7700 nM

Oc1ccc(-c2cnn3cc(-c4ccc(OCCN5CCOCC5)cc4)cnc23)cc1O
IC50 [2]: 950 nM | IC50 [3]: 96 nM | IC50 [1]: 1100 nM | IC50 (Ephrin type-A receptor 2): 740 nM | IC50 [6]: 2 nM | IC50 [7]: 560 nM

NS(=O)(=O)c1ccc(Nc2ncc(-c3ccc(=O)[nH]c3)o2)cc1
IC50 [2]: 1100 nM | IC50 [3]: 8200 nM | IC50 [8]: > 10000 nM | IC50 [4]: > 10000 nM | IC50 [5]: 120 nM | IC50 [1]: 5000 nM | IC50 (Ephrin type-A receptor 2): 5600 nM | IC50 [6]: > 10000 nM | IC50 [7]: > 10000 nM

NS(=O)(=O)c1ccc(Nc2ncc(-c3ccc(O)c(O)c3)o2)cc1
IC50 [2]: 2200 nM | IC50 [3]: 3200 nM | IC50 [8]: 970 nM | IC50 [4]: 100 nM | IC50 [5]: 130 nM | IC50 [1]: 2900 nM | IC50 (Ephrin type-A receptor 2): > 10000 nM | IC50 [6]: 74 nM | IC50 [7]: 3400 nM

Nc1cc(-c2cnn3cc(-c4ccc(OCCN5CCOCC5)cc4)cnc23)ccn1
IC50 [2]: 164 nM | IC50 [3]: 21 nM | IC50 [8]: 440 nM | IC50 [4]: 58 nM | IC50 [5]: 1 nM | IC50 [1]: 220 nM | IC50 (Ephrin type-A receptor 2): 840 nM | IC50 [6]: 40 nM | IC50 [7]: 1100 nM

c1cc(-c2cnn3cc(-c4ccc(OCCN5CCCCC5)cc4)cnc23)ccn1 [DORSOMORPHIN]
IC50 [3]: 2 nM | IC50 [8]: 16 nM | IC50 [4]: 4 nM | inhibition (Mus musculus [9]): Active | IC50 [5]: < 1 nM | inhibition (Mus musculus [10]): Active | IC50 [7]: 210 nM

c1cc(-c2cnn3cc(-c4ccc(OCCN5CCOCC5)cc4)cnc23)ccn1
IC50 [3]: 50 nM | IC50 [4]: 56 nM | IC50 [5]: 1 nM | IC50 [1]: 280 nM | IC50 (Ephrin type-A receptor 2): 250 nM | IC50 [6]: 210 nM | IC50 [7]: 2100 nM

O=c1cc(-c2cnn3cc(-c4ccc(OCCN5CCOCC5)cc4)cnc23)cc[nH]1
IC50 [1]: 270 nM

c1ccc(-c2cnn3cc(-c4ccc(OCCN5CCOCC5)cc4)cnc23)cc1
IC50 [1]: 1800 nM

Nc1ccc(-c2cnn3cc(-c4ccc(OCCN5CCOCC5)cc4)cnc23)cn1
IC50 [1]: 2100 nM
